Assay results as given in ChEMBL document CHEMBL1133118 (J Med Chem, 2000).
Each block holds one compound with its values, some of them ahead of it.

What was measured:
[1] = target: T1, Adenosine receptor A2a (Homo sapiens, UniProt P29274); experiment: Displacement of [3H]-SCH- 58261 from human adenosine A2A receptor expressed in CHO cells; range 2.40-3.55; assay type: cell-based
[2] = target: T2, Adenosine receptor A1 (Homo sapiens, UniProt P30542); experiment: Displacement of [3H]DPCPX from human adenosine A1 receptor expressed in CHO cells; range 81-127; assay type: cell-based
T2 sequence (P30542 whole entry): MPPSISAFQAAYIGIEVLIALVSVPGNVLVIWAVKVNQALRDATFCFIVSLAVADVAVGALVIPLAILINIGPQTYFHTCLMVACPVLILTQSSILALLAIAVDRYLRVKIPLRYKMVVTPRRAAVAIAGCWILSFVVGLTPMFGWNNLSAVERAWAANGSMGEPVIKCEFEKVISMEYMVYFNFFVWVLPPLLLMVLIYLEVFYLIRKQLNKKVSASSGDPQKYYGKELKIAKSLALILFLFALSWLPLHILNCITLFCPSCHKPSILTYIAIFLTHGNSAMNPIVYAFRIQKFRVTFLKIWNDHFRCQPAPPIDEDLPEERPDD

[3] = target: Adenosine receptors; A1 & A3 (Homo sapiens) (UniProt P30542+P0DMS8); experiment: Ratio of binding affinity of human A1 receptor to that of human A3 receptor; assay type: protein assay
In short: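 Ki ratio from displacement in CHO membranes, 6–8 concentrations, n=3-6, filtration counting. A1: 1 nM [3H]DPCPX, 50 μg protein, 120 min at 25 °C, nonspecific with 10 μM CHA. A3: 1 nM [3H]MRE3008-F20, 50 μg protein, Tris/10 mM MgCl2 pH 7.4, 120 min at 4 °C, nonspecific with 1 μM MRE3008-F20.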

[4] = target: Adenosine receptors; A2b & A3 (Homo sapiens) (UniProt P29275+P0DMS8); experiment: Ratio of binding affinity of human A2B receptor to that of human A3 receptor; assay type: protein assay
In short: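 Ki ratio, n=3-6, 6–8 concentrations. A2B in HEK-293 membranes (20 μg): 40 nM [3H]DPCPX, 50 mM Tris HCl, 10 mM MgCl2, 1 mM EDTA, 0.1 mM benzamidine pH 7.4, 2 IU/mL adenosine deaminase, 60 min at 25 °C, nonspecific with 100 μM NECA. A3 in CHO membranes (50 μg): 1 nM [3H]MRE3008-F20, 120 min at 4 °C.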

[5] = target: T3, Adenosine receptor A3 (Homo sapiens) (UniProt P0DMS8); experiment: Percentage of blockade by 1 uM of the inhibition by 100 nM IB-MECA-inhibited cAMP accumulation in CHO cells expressing human adenosine A3 receptor.; assay type: functional, cell-based
T3 sequence (whole entry): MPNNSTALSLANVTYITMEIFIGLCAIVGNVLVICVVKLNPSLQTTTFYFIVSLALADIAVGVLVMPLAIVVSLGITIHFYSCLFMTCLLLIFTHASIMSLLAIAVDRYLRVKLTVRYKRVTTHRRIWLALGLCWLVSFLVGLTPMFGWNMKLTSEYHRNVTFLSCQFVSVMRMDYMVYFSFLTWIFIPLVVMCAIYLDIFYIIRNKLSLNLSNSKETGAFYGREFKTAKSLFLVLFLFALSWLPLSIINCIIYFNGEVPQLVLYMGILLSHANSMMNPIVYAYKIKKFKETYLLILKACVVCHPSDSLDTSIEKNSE
In short: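 CHO cells stably expressing human A3 receptor; membranes in 50 mM Tris HCl, 10 mM MgCl2, 1 mM EDTA pH 7.4 with 5 μM GTP, 0.5 mM […] and 2.0 IU/mL adenosine deaminase. Preincubated 10 min at 37 °C, then IB-MECA (100 nM) and/or antagonist with 1 mM ATP and 10 μM forskolin for 10 min. Boiled 2 min. cAMP read by [3H]cAMP competition with adrenal binding protein.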

[6] = target: T4, Adenosine receptor A3 (Homo sapiens, UniProt P0DMS8); experiment: biochemical
T4 sequence (P0DMS8 whole entry): T3 sequence (whole entry)

[7] = target: T5, Adenosine receptor A2b (Homo sapiens, UniProt P29275); experiment: Displacement of [3H]DPCPX from Adenosine A2b receptor expressed in HEK-293 cells; range 81-101
T5 sequence (P29275 whole entry): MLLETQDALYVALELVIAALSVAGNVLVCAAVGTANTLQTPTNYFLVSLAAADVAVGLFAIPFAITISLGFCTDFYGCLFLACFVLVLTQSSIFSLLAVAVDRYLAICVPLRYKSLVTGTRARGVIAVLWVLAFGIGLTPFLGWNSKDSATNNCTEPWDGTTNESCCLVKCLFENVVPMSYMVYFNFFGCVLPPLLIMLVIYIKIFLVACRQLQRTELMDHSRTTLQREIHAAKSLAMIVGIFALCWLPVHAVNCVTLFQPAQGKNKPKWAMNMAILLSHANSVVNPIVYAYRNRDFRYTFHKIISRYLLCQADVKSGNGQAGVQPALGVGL

[8] = target: T1, Adenosine receptor A2a; experiment: Displacement of [3H]-SCH- 58261 from human adenosine A2A receptor expressed in CHO cells; range 65-92; assay type: cell-based
In short: (§1)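 Membranes from CHO cells stably expressing human A2A receptor, grown in DMEM/F12 without nucleosides, resuspended in 50 mM Tris HCl, 10 mM MgCl2, pH 7.4; 50 μg protein/assay. Competition with [3H]SCH 58261 at 6–8 or more compound concentrations, 60 min at 25 °C; nonspecific binding with 50 μM NECA. Filtration on GF/B filters, scintillation counting; n=3-6.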

[9] = target: T5, Adenosine receptor A2b; experiment: Displacement of [3H]DPCPX from Adenosine A2b receptor expressed in […]; range 260-352; assay type: cell-based
[10] = target: T4, Adenosine receptor A3; experiment: Displacement of [3H]MRE3008-F20 from human adenosine A3 receptor expressed in CHO cells; range 0.27-0.34; assay type: cell-based
[11] = target: T2, Adenosine receptor A1; experiment: Displacement of [3H]DPCPX from human adenosine A1 receptor expressed in CHO cells; range 269-326; assay type: cell-based
[12] = target: T4, Adenosine receptor A3; experiment: Inhibition of cAMP accumulation in CHO cells expressing human adenosine A3 receptor; range 2.9-6.0; assay type: functional, cell-based
[13] = target: T3, Adenosine receptor A3 (Homo sapiens); details: CHO, 1 uM
[14] = target: T5, Adenosine receptor A2b; experiment: Displacement of [3H]DPCPX from Adenosine A2b receptor expressed in […]; range 56-75; assay type: cell-based
[15] = target: T1, Adenosine receptor A2a; experiment: Displacement of [3H]-SCH- 58261 from human adenosine A2A receptor expressed in CHO cells; range 1.70-2.10; assay type: cell-based; in short: as §1
[16] = target: T4, Adenosine receptor A3; experiment: Displacement of [3H]MRE3008-F20 from human adenosine A3 receptor expressed in CHO cells; range 285-385; assay type: cell-based
[17] = target: T5, Adenosine receptor A2b; experiment: Displacement of [3H]DPCPX from Adenosine A2b receptor expressed in […]; range 157-268; assay type: cell-based
[18] = target: T1, Adenosine receptor A2a; experiment: Displacement of [3H]-SCH- 58261 from human adenosine A2A receptor expressed in CHO cells; range 1024-1396; assay type: cell-based
[19] = target: T2, Adenosine receptor A1; experiment: Displacement of [3H]DPCPX from human adenosine A1 receptor expressed in CHO cells; range 323-378; assay type: cell-based
[20] = target: T4, Adenosine receptor A3; experiment: Inhibition of cAMP accumulation in CHO cells expressing human adenosine A3 receptor; range 2.8-8.1; assay type: functional, cell-based
[21] = target: T3, Adenosine receptor A3 (Homo sapiens); details: CHO, 1 uM; remark: listed apart in the source
[22] = target: T4, Adenosine receptor A3; experiment: biochemical; remark: listed apart in the source
[23] = target: T1, Adenosine receptor A2a; experiment: Displacement of [3H]-SCH- 58261 from human adenosine A2A receptor expressed in CHO cells; range 730-1100; assay type: cell-based
[24] = target: T2, Adenosine receptor A1; experiment: Displacement of [3H]DPCPX from human adenosine A1 receptor expressed in CHO cells; range 267-453; assay type: cell-based
[25] = target: T4, Adenosine receptor A3; experiment: Displacement of [3H]MRE3008-F20 from human adenosine A3 receptor expressed in CHO cells; range 3228-3614; assay type: cell-based
[26] = target: T5, Adenosine receptor A2b; experiment: Displacement of [3H]DPCPX from Adenosine A2b receptor expressed in HEK-293 cells; range 3828-4817
[27] = target: T5, Adenosine receptor A2b; experiment: Displacement of [3H]DPCPX from Adenosine A2b receptor expressed in CHO cells; assay type: cell-based
[28] = target: T1, Adenosine receptor A2a; experiment: Displacement of [3H]-SCH- 58261 from human adenosine A2A receptor expressed in CHO cells; range 2826-3761; assay type: cell-based
[29] = target: T2, Adenosine receptor A1; experiment: Tested for inhibitory activity against human adenosine A1 receptor by displacement of [3H]DPCPX expressed in CHO cells; value ranges from 2362-2575; assay type: cell-based
[30] = target: T4, Adenosine receptor A3; experiment: biochemical; remark: listed apart in the source

T1 sequence (P29274 whole entry): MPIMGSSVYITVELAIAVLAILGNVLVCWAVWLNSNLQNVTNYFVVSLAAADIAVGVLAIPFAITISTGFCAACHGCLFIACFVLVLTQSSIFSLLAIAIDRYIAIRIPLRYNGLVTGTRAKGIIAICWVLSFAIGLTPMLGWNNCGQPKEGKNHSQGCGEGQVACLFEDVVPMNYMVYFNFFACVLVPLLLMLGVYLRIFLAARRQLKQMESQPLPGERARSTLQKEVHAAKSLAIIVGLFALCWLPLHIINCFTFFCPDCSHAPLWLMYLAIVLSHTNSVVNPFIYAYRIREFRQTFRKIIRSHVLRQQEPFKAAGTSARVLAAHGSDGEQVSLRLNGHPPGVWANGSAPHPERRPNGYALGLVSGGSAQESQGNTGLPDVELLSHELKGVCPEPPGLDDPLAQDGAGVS

SMILES: Cn1cc2c(nc(N)n3nc(-c4ccco4)nc23)n1
Ki [1]: 2.8 nM
Ki [2]: 101 nM
Ratio [3]: 0.33
Ratio [4]: 0.3
inhibition [5]: 26%
Ki [6]: 300 nM
Ki [7]: 90 nM

SMILES: CCn1cc2c(nc(N)n3nc(-c4ccco4)nc23)n1
Ki [14]: 65 nM
Ki [15]: 1.95 nM
Ki [16]: 331 nM
Ratio [3]: 0.015
Ratio [4]: 0.19
inhibition [5]: 25%

SMILES: Cn1cc2c(nc(NC(=O)Nc3cccc(Cl)c3)n3nc(-c4ccco4)nc23)n1
Ki [17]: 205 nM
Ki [18]: 1200 nM
Ki [19]: 350 nM
IC50 [20]: 4.8 nM
Ratio [3]: 875
Ratio [4]: 512
inhibition [21]: 92%
Ki [22]: 0.4 nM

SMILES: Nc1nc2nn(CCc3cccc4ccccc34)cc2c2nc(-c3ccco3)nn12
Ki [23]: 896 nM
Ki [24]: 348 nM
Ki [25]: 3420 nM
Ratio [3]: 0.1
Ratio [4]: 1.26
inhibition [5]: 4%
Ki [26]: 4290 nM

Next, values leading:

Ki [8]: 80 nM
Ki [9]: 303 nM
Ki [10]: 0.32 nM
Ki [11]: 296 nM
IC50 [12]: 4.1 nM
Ratio [3]: 925
Ratio [4]: 946
inhibition [13]: 93%
SMILES: CCCCn1cc2c(nc(NC(=O)Nc3ccc(OC)cc3)n3nc(-c4ccco4)nc23)n1

Ki [27]: > 10000 nM
Ki [28]: 3260 nM
Ki [29]: 2470 nM
Ratio [3]: 154
Ratio [4]: > 625
inhibition [5]: 52%
Ki [30]: 16 nM
SMILES: COc1ccc(NC(=O)Nc2nc3nn(CCc4cccc5ccccc45)cc3c3nc(-c4ccco4)nn23)cc1
